# Bioassay records from PubChem.
# This is a sample that favours compounds with a hit; in the whole collection about 6.8% have one here.
# PHOSPHO1 block = inhibitors of human PHOSPHO1 phosphatase; recombinant PHOSPHO1, absorbance phosphatase assay; inhibition, % at 13.3 µM; actives 1.1% (n = 290,000); AID 1565; in the data active = inhibition above about 60%
# Target sequence (Q8TCT1 whole entry, looked up): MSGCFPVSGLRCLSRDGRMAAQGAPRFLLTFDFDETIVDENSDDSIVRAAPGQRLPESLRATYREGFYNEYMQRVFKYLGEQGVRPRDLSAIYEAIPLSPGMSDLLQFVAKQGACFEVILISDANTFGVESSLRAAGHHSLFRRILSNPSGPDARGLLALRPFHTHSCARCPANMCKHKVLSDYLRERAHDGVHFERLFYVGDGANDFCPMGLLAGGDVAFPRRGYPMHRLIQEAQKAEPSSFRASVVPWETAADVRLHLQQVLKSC
# core dimer inh = blocks dimerization of HCV core protein; TR-FRET GST/Flag-core106 dimerization, 1536-well; inhibition, % at 5 µM; actives 0.33% (n = 300,000); AID 1899;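 active = inhibition above the mean of all tested compounds plus 3 SD, set per screening campaign, cut at about 45% in these data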
#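 Material: Tagged HCV core106 pair (GST and Flag) | Amount: GST-core106 13.5 nM, Flag-core106 17 nM | Medium: KF-containing HEPES buffer, pH 7.45, DTT, CHAPS, BSA | Reagent: Eu donor and XL665 acceptor anti-tag antibodies | Schedule: 4 h at 22.5 °C | Technique: Time-resolved FRET, ex 340 nm, em 617 and 671 nm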
# HSF1 inh = HSF1 inhibition. NIH3T3-HGL HSE-luciferase, MG132-induced, luminescence 8 h; active compounds read low. activity change, negative = inhibition, % at 7.5 µM (by protocol). actives 0.77% (n = 300,000). AID 2098;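 active = more than half of replicate wells show activity change below -50%, luminescence cut by over half; inconclusive = some wells, but at most half, below -50%; inactive = no replicate well below -50%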;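 also: luciferase reports HSF-1 transcriptional activity via heat shock element; 0% = median of DMSO wells and -100% = zero luminescence signal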
# AI-2 QS modul = modulates the Vibrio harveyi AI-2 quorum sensing system; Vibrio harveyi JMH597 AI-2 luminescence/OD600 ratio, 9 h; active compounds read low; strain lacks LuxN and CqsS sensors; 0 = neutral-control median; activity change, % at 7.5 µM; actives 0.4% (n = 300,000); AID 2094; in the data active = activity change below about -75%, passing the limit was not always enough; inconclusive = no clear call, values can overlap the other calls;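 also: luminescence divided by OD600 gain over 9 h not by final OD600 alone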
# HSF1 activator = increases HSF-1 driven luciferase reporter signal; NIH3T3-HGL HSF-1 luciferase reporter, MG132, 8 h; 100% = twice DMSO control signal; activation, % at 9 µM; actives 1.7% (n = 300,000); AID 504408;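 active = mean replicate activation of at least 50% with a set share of replicates each reaching 50%; inconclusive = only one of those two conditions met; inactive = mean below 50% and too few replicates reaching it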;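 also: 0% = median of the neutral control wells and 100% = twice that signal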
# ALR inh = human ALR oxidase inhibition via reduced H2O2; P55789; purified ALR, DTT oxidation, H2O2 HRP-luminol luminescence; inhibition, % (test concentration not listed); actives 3.8% (n = 290,000); AID 485317;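 active = mean replicate inhibition above about 79%, with every replicate also reaching it, limit read from the data; inconclusive = only one of the two criteria met; inactive = mean below limit and not every replicate reaching it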
# Target sequence (P55789 whole entry, looked up): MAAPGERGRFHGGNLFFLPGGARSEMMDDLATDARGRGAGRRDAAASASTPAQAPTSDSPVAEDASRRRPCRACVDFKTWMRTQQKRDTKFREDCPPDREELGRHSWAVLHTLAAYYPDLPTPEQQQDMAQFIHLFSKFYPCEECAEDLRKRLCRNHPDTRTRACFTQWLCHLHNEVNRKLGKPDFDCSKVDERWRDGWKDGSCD
# * = called active by the depositor; ? = inconclusive; nt = not tested or not shown.
SMILES,PHOSPHO1 block,core dimer inh,HSF1 inh,AI-2 QS modul,HSF1 activator,ALR inh
Cc1ccc(S(=O)(=O)N(C)c2ccc(C(=O)NCc3ccccn3)cc2)cc1,37.3,-4.7,4.6,15.8,14.4,-4.2
C=CCNC(=O)CN1N=C(c2ccc(C)cc2)CCC1=O,42.2,6.5,-1.5,2.5,5.1,-5.7
COc1cc(OC)cc(C(=O)N2CC(=O)Nc3ccccc32)c1,34.8,-0.2,-11.2,7.5,-16.2,-1.4
O=C(c1cc2ccccc2o1)N1CCN(c2ncccn2)CC1,nt,nt,nt,nt,nt,-3.3
Cc1ccsc1/C=N\NC(=O)Cn1nnc2ccccc21,-5.8,-11.0,-8.8,-33.6,-7.7,1.3
CCC(=O)NC(c1cccs1)c1cc(Cl)c2cccnc2c1O (configuration not stated),3.4,-1.5,?,30.1,-57.5,-8.5
Cc1nc(SCC(=O)Nc2cc(Cl)ccc2[N+](=O)[O-])nc(C)c1C,-17.4,-5.5,-0.7,6.8,4.6,0.1
CCCCOC(=O)Nc1nnc(Cc2ccc(Cl)cc2)s1,16.8,3.5,-5.3,16.2,-3.4,nt
CCCOc1ccc(C2c3c(oc4ccccc4c3=O)C(=O)N2CCCN2CCOCC2)cc1 (configuration not stated),7.0,10.4,7.8,2.1,20.0,-1.0
COC(=O)c1ccc(OC(=O)CCN2C(=O)C3CCCCC3C2=O)cc1 (configuration not stated),-3.8,-10.4,25.3,12.8,60.9*,2.8
COc1ccc(-c2csc(Nc3ccccn3)n2)cc1OC,34.0,-3.4,22.1,nt,47.5,35.2
COc1ccc(C)cc1-n1c(=O)c2ccccc2c2ccccc2c1=O,22.6,nt,235.8,14.0,315.2*,nt
Cc1onc(-c2ccccc2Cl)c1C(=O)N1CCN=C1SCc1cccnc1,15.5,-4.8,-3.0,-0.2,-8.6,98.6*
O=C1SC(c2ccccc2)=N/C1=C/c1ccco1,72.9*,5.9,nt,21.3,nt,-4.0
COc1cccc(/C=N/NC(=O)CNC(=O)c2ccc3c(c2)OCCO3)c1O,1.8,-3.7,-9.7,-1.3,5.2,93.7*
O=C(NCC(c1cccnc1)N1CCN(c2ccccc2)CC1)OCc1ccccc1 (configuration not stated),-7.1,2.4,9.0,6.5,16.8,76.5*
COCCNC(=O)c1c[nH]c2ccc(S(=O)(=O)N3CCc4ccccc43)cc2c1=O,-21.8,0.5,5.4,26.2,5.6,34.4
CSc1ccc(/C=N/Nc2nc(C)cc(=O)[nH]2)cc1,23.3,-1.0,3.5,8.2,4.2,17.3
CN(C(=O)c1ccc(N2CCCCC2)c([N+](=O)[O-])c1)C1(C)CCS(=O)(=O)C1 (configuration not stated),42.8,-3.9,-1.3,24.4,2.4,-0.6
CCCCCCCNC(=O)c1cc(-c2ccncc2)nc2ccccc12,29.9,2.9,43.4,2.3,68.2*,-1.6
COc1ccc(-c2cc(-c3ccccc3)no2)cc1,nt,-3.6,-4.1,14.7,5.6,0.1
CC(=O)Nc1ccc(N2CCCCC2)cc1,26.7,-4.4,4.7,23.3,-5.4,99.0*
CCOC(=O)C(CC)(CC)C(=O)/C=C/c1ccc(Br)cc1,27.0,-2.3,17.6,31.3,44.8,13.7
CC(C)c1ccc(/C=C(\c2nc3ccccc3[nH]2)S(=O)(=O)c2ccccc2)cc1,-6.0,11.7,77.6,12.8,102.1*,64.0
COCCNC(=O)c1ccc(CSc2nc3ccccc3s2)cc1,38.3,1.1,23.5,37.3,43.1,99.0*
SMILES,PHOSPHO1 block,core dimer inh,HSF1 inh,AI-2 QS modul,HSF1 activator,ALR inh
Cc1cc(C(=O)CSc2nc3ccccc3[nH]2)c(C)n1CC1CCCO1 (configuration not stated),34.3,1.9,-53.9*,25.5,-61.1,-6.9
COc1ccc(NC(=O)CSc2nnc(Cc3ccccc3)c(=O)n2N)cc1OC,nt,0.9,-3.8,29.1,1.7,93.1*
O=C(CS(=O)c1ccc(C(F)(F)F)cc1[N+](=O)[O-])Oc1ccccc1 (configuration not stated),10.4,8.5,171.6,41.3,238.2*,98.6*
Clc1nc(-c2cccnc2)nc2scc(-c3ccccc3)c12,-2.0,4.8,58.0,11.0,71.8*,96.7*
COC(=O)C1=NNC2C(=O)N(c3ccc(C)cc3)C(=O)C12 (configuration not stated),44.8,-0.9,-8.6,29.4,-2.6,-9.8
O=C(c1cccc(-c2nnc(-c3ccccc3)o2)c1)N1CCCCC1,20.7,-2.0,39.5,-15.7,56.9*,-16.3
Cc1cc(C)cc(OCC(=O)Nc2nc(-c3cccnc3)cs2)c1,14.2,2.6,-58.6*,29.6,-57.9,0.6
CCOC(=O)c1cc(-c2ccccc2)nc2nc(N(CC)CC)sc12,8.7,11.3,1.5,15.3,20.0,2.2
C[C@]12CC[C@@H]3c4ccc(O[C@@H]5O[C@H](C(=O)O)[C@@H](O)[C@H](O)[C@H]5O)cc4CC[C@H]3[C@@H]1C[C@@H](O)[C@@H]2O,8.5,-6.3,-53.9*,19.9,-64.8,56.0
Cc1ccc(S(=O)(=O)Nc2ccc(O)c3ncccc23)cc1,-32.7,-8.3,20.5,2.0,34.1,87.8*
CCNC1=C(Cl)C(=O)c2ccccc2C1=O,2.4,-21.6,15.2,-10.1,26.5,-38.6
CC1CCC/C(=N\NC(=S)NCc2ccccc2)C1 (configuration not stated),85.0*,2.6,-0.4,11.4,40.6,-3.2
CCOc1ccccc1C1c2cc3c(cc2OC(C)(N2CCCC2)C1C)OCO3 (configuration not stated),nt,-3.7,-3.3,17.7,5.0,70.0
CCOC(=O)c1ccc(NC(=O)CCS(=O)(=O)Cc2ccccc2)cc1,62.8*,-23.4,2.9,6.8,-2.4,3.4
CN1CCN(C(=S)c2ccc(-c3cc(Cl)ccc3Cl)o2)CC1,27.7,-1.0,12.2,-5.0,16.0,nt
Clc1ccc(-n2ncc3c(N4CCCCCC4)ncnc32)cc1,-22.1,-6.9,-89.3*,23.5,-90.5,-4.3
O=C(CN1C(=O)NC2(CCCC2)C1=O)Nc1cccc(Cl)c1,15.1,6.8,-9.0,19.8,-4.0,-3.3
CCOc1ccc(/C=C/C(=O)C(C(N)=O)=C2SCCS2)cc1,7.0,3.5,48.9,12.8,74.9*,-21.7
CC(=O)Nc1ccc(S(=O)(=O)NC2=C(N3CCN(c4ccc(F)cc4)CC3)C(=O)c3ccccc3C2=O)cc1,28.4,-2.5,61.3,3.9,75.3*,-14.3
COc1cc(/C=C2/S/C(=N/S(=O)(=O)c3ccccc3)NC2=O)c([N+](=O)[O-])cc1OC,71.3*,-7.7,0.6,15.5,9.1,nt
